Reference: ChEMBL document CHEMBL1629709, “Inhibition of melanogenesis and oxidation by protocatechuic acid from Origanum vulgare (oregano)” (J Nat Prod, 2010)
Values after ≈ are worked out from the molar mass of the structure shown. Active and inactive are the calls of the source. No cut-off for these calls is given here.

Tests used:
B16 [1] = test: Cytotoxicity against mouse B16 cells up to 100 ug/ml after 72 hrs by MTT assay; format: cell-based; settings: b16, 72 h
How it was run: (§1)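 B16 or Hs68 cells (1 × 10^4/well) seeded ≥24 h in DMEM with 10% FBS, then treated 72 h with 0, 5, 10, 20, 50, 100 µg/mL. MTT (0.5 mg/mL) for 4 h, formazan dissolved in DMSO, A570 read. Viability given as % of 0.1% DMSO vehicle culture; independent triplicates, mean ± SD.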

Hs68 = test: Cytotoxicity against human HS68 cells up to 100 ug/ml after 72 hrs by MTT assay; format: cell-based; settings: hs68, 72 h; how it was run: as §1
[2] = biological target: T1, Tyrosinase (Mus musculus) (UniProt P11344); test: Inhibition of DOPA oxidase activity of tyrosinase in mouse B16 cells at 10 to 20 ug/ml after 72 hrs by colorimetry; format: cell-based
T1 sequence (whole entry): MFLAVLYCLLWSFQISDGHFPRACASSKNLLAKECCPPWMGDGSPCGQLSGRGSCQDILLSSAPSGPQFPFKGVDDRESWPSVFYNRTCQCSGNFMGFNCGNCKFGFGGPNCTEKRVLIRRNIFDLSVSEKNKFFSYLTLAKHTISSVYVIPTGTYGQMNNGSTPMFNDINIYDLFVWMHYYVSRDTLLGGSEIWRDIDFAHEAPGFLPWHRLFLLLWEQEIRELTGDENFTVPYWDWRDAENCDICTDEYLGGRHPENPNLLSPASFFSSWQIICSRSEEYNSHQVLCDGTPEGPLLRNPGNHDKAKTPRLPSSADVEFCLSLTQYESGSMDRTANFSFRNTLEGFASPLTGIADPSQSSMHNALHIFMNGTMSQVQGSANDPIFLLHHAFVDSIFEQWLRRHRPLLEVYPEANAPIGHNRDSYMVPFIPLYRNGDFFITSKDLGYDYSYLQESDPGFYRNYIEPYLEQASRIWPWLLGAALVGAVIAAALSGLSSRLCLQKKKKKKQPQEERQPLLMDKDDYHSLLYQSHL
How it was run: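 B16 cells (1 × 10^5 cells/mL) plated ≥24 h, then α-MSH (1 µM) alone or with 10 or 20 µg/mL agent for 72 h. Lysed in 50 mM sodium phosphate pH 6.8 with 1% Triton X-100 and freeze-thawed. Substrate of 6.3 mM MBTH, 1.1 mM DOPA, pH 7.1 buffer with 4% DMF added. 37 °C for 4 h, A508 read against α-MSH control; independent triplicates.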

[3] = biological target: T1, Tyrosinase (Mus musculus); test: Inhibition of tyrosinase in mouse B16 cells at 10 to 20 ug/ml after 72 hrs by spectrophotometry; format: cell-based
How it was run: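 B16 cells (1 × 10^5 cells/mL) plated ≥24 h, then α-MSH (1 µM) alone or with 10 or 20 µg/mL agent for 72 h. Lysed in 50 mM sodium phosphate pH 6.8 with 1% Triton X-100 and freeze-thawed. 100 µL of 10 mM DOPA added, 37 °C for 4 h, DOPA oxidation read at A475 against α-MSH control; independent triplicates.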

[4] = test system: Radical scavenging activity; test: Antioxidant activity assessed as DPPH radical scavenging activity at 100 ug/ml after 30 mins; format: functional
How it was run: (§2)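 Sample (100 µL) added to 900 µL of 0.1 mM ethanolic DPPH and kept 30 min in the dark, then A517 read. Scavenging (%) = (1 − Asample/Acontrol) × 100. Control lacks test agent; ascorbic acid used as standard. EC50 estimated from the % inhibition versus concentration plot; mean ± SD, n = 3.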

[5] = test system: Radical scavenging activity; test: Antioxidant activity assessed as DPPH radical scavenging activity at 10 ug/ml after 30 mins; format: functional; how it was run: as §2
[6] = test system: Radical scavenging activity; test: Antioxidant activity assessed as DPPH radical scavenging activity at 5 ug/ml after 30 mins; format: functional; how it was run: as §2
[7] = test system: Radical scavenging activity; test: Antioxidant activity assessed as DPPH radical scavenging activity after 30 mins; format: functional; how it was run: as §2
[8] = test system: Radical scavenging activity; test: Antioxidant activity assessed as DPPH radical scavenging activity at 20 ug/ml after 30 mins; format: functional; how it was run: as §2
[9] = test system: Radical scavenging activity; test: Antioxidant activity assessed as DPPH radical scavenging activity at 1 ug/ml after 30 mins; format: functional; how it was run: as §2
[10] = Antioxidant activity in mouse BNL-CL2 cells assessed as inhibition of H2O2-induced ROS production at 20 ug/ml by DCFHDA assay; format: functional; settings: BNL CL.2, values are per cent of control
How it was run: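 BNLCL2 cells (1 × 10^5 cells/mL) exposed 24 h to 20 µg/mL agent. Detached, washed, loaded with 10 µM DCFH-DA in PBS for 30 min at 37 °C, then stimulated with 0.1 mM H2O2 for 30 min at 37 °C. DCF fluorescence read at ex 504/em 524 nm against H2O2-treated cells. Independent triplicates.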

[11] = Antioxidant activity assessed as trolox equivalent of ABTS radical scavenging activity after 12 to 16 hrs; format: functional
How it was run: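 ABTS (7 mM) oxidized with 2.45 mM potassium persulfate (final) in the dark at room temperature for 12–16 h. Diluted with ethanol to A734 0.70 ± 0.02 at 30 °C. 0.1 mL sample added to 2.9 mL, 20 min at 30 °C, A734 read. TEAC reported as mg Trolox/g, from the concentration giving the same absorbance change as 1 mg Trolox.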

B16 [12] = test: Antimelanogenic activity in mouse B16 cells assessed as decrease in TRP1 expression at 20 ug/ml after 72 hrs by flow cytometry assay; format: functional; settings: B16, 72 h
How it was run: (§3)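 B16 cells (1 × 10^5 cells/mL) given α-MSH (1 µM) alone or with 20 µg/mL compound for 72 h. Mouse primary antibodies (1:300) 45 min at 4 °C, FITC anti-mouse IgG (1:500) 30 min at 4 °C. Read by flow cytometry against a normal mouse IgG1 isotype control; n = 3.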

B16 [13] = test: Antimelanogenic activity in mouse B16 cells assessed as inhibition of alpha-MSH-induced melanin formation after 72 hrs by spectrophotometry; format: functional, cell-based
How it was run: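 B16 cells (1 × 10^5 cells/mL) grown 24 h, then α-MSH (1 µM) plus 10 or 20 µg/mL compound in phenol red-free DMEM for 72 h. Melanin released into the medium read at OD 405 nm and expressed as % of 0.1% DMSO vehicle control. Independent triplicate experiments, mean ± SD.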

B16 [14] = test: Antimelanogenic activity in mouse B16 cells assessed as decrease in TRP2 expression at 20 ug/ml after 72 hrs by Western blotting; format: functional, cell-based
How it was run: (§4)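 B16 cells (1 × 10^5 cells/mL) given α-MSH (1 µM) alone as control or α-MSH plus 20 µg/mL compound, 72 h. Lysis at 4 °C for 20 min in Tris-HCl pH 7.5 buffer with 1% Triton X-100, EGTA, NaCl and PMSF. 40 µg protein run on 12.5% SDS-PAGE and transferred to nitrocellulose. Blocked in 5% skim milk. Probed with target and β-actin antibodies, HRP secondary, ECL detection.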

[15] = Antioxidant activity assessed as ferrous ion chelating effect after 10 mins; format: functional
How it was run: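 Ferrozine method. 10 µL sample with 20 µL of 2 mM FeCl2 for 5 min, then 40 µL of 5 mM ferrozine added and volume brought to 1 mL with water. Shaken and held 10 min at room temperature, A562 read. EDTA as positive control. Chelation (%) = (1 − Asample/Acontrol) × 100.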

[16] = Antioxidant activity assessed as inhibition of Fe2+/ascorbate-induced lipid peroxidation by TBA assay; format: functional
How it was run: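 Commercial liposomes (225–250 nm) with 10 mM FeSO4 and 10 mM ascorbic acid (11 µL each) plus compound in 50 mM sodium phosphate buffer pH 7.4, 2.5 mL final volume, 37 °C for 1 h. Stopped with TBA/TCA and EDTA, then heated at 100 °C for 20 min. Centrifuged and MDA adduct read at A532. Four replicates; inhibition (%) = (1 − Asample/Acontrol) × 100.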

B16 [17] = test: Antimelanogenic activity in mouse B16 cells assessed as decrease in tyrosinase expression at 20 ug/ml after 72 hrs by flow cytometry assay; format: functional; settings: B16, 72 h; how it was run: as §3
B16 [18] = test: Antimelanogenic activity in mouse B16 cells assessed as decrease in MITF expression at 20 ug/ml after 72 hrs by Western blotting; format: functional, cell-based; how it was run: as §4
B16 [19] = test: Antimelanogenic activity in mouse B16 cells assessed as decrease in TRP2 expression at 20 ug/ml after 72 hrs by flow cytometry assay; format: functional; settings: B16, 72 h; how it was run: as §3
B16 [20] = test: Antimelanogenic activity in mouse B16 cells assessed as decrease in tyrosinase expression at 20 ug/ml after 72 hrs by Western blotting; format: functional, cell-based; how it was run: as §4
B16 [21] = test: Effect on nuclear morphology of mouse B16 cells at 20 ug/ml after 72 hrs by Hoechst 33342 staining in presence of alpha-MSH; format: ADME, cell-based; settings: b16, 72 h
How it was run: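 B16 cells (1 × 10^5 cells/mL) given α-MSH (1 µM) alone or with 20 µg/mL compound for 72 h. Fixed in 4% paraformaldehyde, nuclei stained with 0.1 µg/mL Hoechst 33342, and viewed by inverted fluorescence microscopy (200×).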

[22] = Antioxidant activity assessed as reducing capacity of the compound up to 100 ug/ml after 20 mins; format: functional
How it was run: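 Sample (0.2 mL; 0, 1, 5, 10, 20, 100 µg/mL) mixed with sodium phosphate buffer pH 6.6 and 1% potassium ferricyanide, 50 °C for 20 min. 10% TCA added, centrifuged at 10000g for 10 min. Upper layer mixed with water and 0.1% FeCl3. A700 taken directly as reducing power; ascorbic acid standard; mean ± SD, n = 3.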

Liver [23] = test: Antioxidant activity in mouse liver assessed as inhibition of Fe2+/ascorbate-induced lipid peroxidation up to 100 ug/ml by TBARS assay relative to control; format: functional, tissue-based
How it was run: (§5)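 Male ICR mice, 7 weeks, 30–35 g. Liver or brain homogenized 1:1 (w/v) in ice-cold 40 mM Tris-HCl pH 7.4 and spun at 3000g. Supernatant incubated with sample (20 or 100 µg/mL), 10 µM FeSO4 and 0.1 mM ascorbic acid, 37 °C for 1 h. TCA then TBA added, 80 °C for 20 min, A532 of MDA-TBA read with MDA standard; % inhibition versus control.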

B16 [24] = test: Antimelanogenic activity in mouse B16 cells assessed as decrease in TRP1 expression at 20 ug/ml after 72 hrs by Western blotting; format: functional, cell-based; how it was run: as §4
B16 [25] = test: Antimelanogenic activity in mouse B16 cells assessed as decrease in MC1R expression at 20 ug/ml after 72 hrs by Western blotting; format: functional, cell-based; how it was run: as §4
B16 [26] = test: Antimelanogenic activity in mouse B16 cells assessed as decrease in MCIR expression at 20 ug/ml after 72 hrs by flow cytometry assay; format: functional; settings: B16, 72 h; how it was run: as §3
Liver [27] = test: Antioxidant activity in mouse liver assessed as inhibition of Fe2+/ascorbate-induced lipid peroxidation up to 20 ug/ml by TBARS assay relative to control; format: functional, tissue-based; how it was run: as §5
B16 [28] = test: Antimelanogenic activity in mouse B16 cells assessed as decrease in MITF expression at 20 ug/ml after 72 hrs by flow cytometry assay; format: functional; settings: B16, 72 h; how it was run: as §3
Brain = test: Antioxidant activity in mouse brain assessed as Fe2+/ascorbate-induced lipid peroxidation up to 100 ug/ml by TBARS assay relative to control

Row | inhibition [2] [%] | inhibition [3] [%] | EC50 [7] [µg/mL] | EC50 [11] [µg/mL] | Compound | Activity (B16 [1]) | Activity (Hs68) | Activity [4] [%] | Activity [5] [%] | Activity [6] [%] | Activity [8] [%] | Activity [9] [%] | response, % of control at 20 µg/mL [10] [%] | other results
1 | 30.9 | 33.1 |  |  | OC[C@H]1O[C@@H](Oc2ccc(O)cc2)[C@H](O)[C@@H](O)[C@@H]1O [ARBUTIN] | Toxic | Toxic |  |  |  |  |  |  | 
2 | 41.7 | 29.8 | 4.2 (≈ 23.8 µM) | 4.9 | O=C1O[C@H]([C@@H](O)CO)C(O)=C1O [ASCORBIC ACID] | Toxic | Toxic | 87.6 | 71.3 | 62.5 | 81.4 | 0 | 102 | 
3 | 57.4 | 22.2 | 2.1 (≈ 13.6 µM) | 4 | O=C(O)c1ccc(O)c(O)c1 [PROTOCATECHUIC ACID] | Non-toxic | Non-toxic | 82.7 | 70.4 | 68.4 | 74.6 | 43 | 85.1 | inhibition at 20 µg/mL (B16 [12]): 54.6%; inhibition (B16 [13]): Dose-dependent effect; inhibition (B16 [14]): Active; Activity [15]: inactive; inhibition [16]: Dose-dependent effect; inhibition at 20 µg/mL (B16 [17]): 34.8%; inhibition (B16 [18]): Active; inhibition at 20 µg/mL (B16 [19]): 29.3%; inhibition (B16 [20]): Active; Activity (B16 [21]): Non-toxic; Activity [22]: inactive; Activity (Liver [23]): Dose-dependent effect; inhibition (B16 [24]): Active; inhibition (B16 [25]): Active; inhibition at 20 µg/mL (B16 [26]): 21.1%; Activity (Liver [27]): Dose-dependent effect; inhibition at 20 µg/mL (B16 [28]): 46.6%; MDA-TBA level relative to control (Brain): 14.9%
4 |  |  |  |  | Cc1c(C)c2c(c(C)c1O)CCC(C)(C(=O)O)O2 (configuration not stated) [TROLOX] |  |  |  |  |  |  |  | 81.2 | 
